Reference: ChEMBL document CHEMBL1212737, “Novel approach for comparing the abilities of quinolones to restrict the emergence of resistant mutants during quinolone exposure” (2010)
Values after ≈ are worked out from the molar mass of the structure shown. Active and inactive are the calls of the source. The calls are words filed in the database; no cut-off is given here.

Assays:
Escherichia coli [1] = experiment: Reduction quinolone resistant mutation in wild type Escherichia coli DM4100 assessed as decrease in recovery of resistant bacterial mutant colonies at 5 times MIC by agar plate assay; type: functional, organism-based
In short: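 Same agar-plate accumulation assay at 5× MIC99 with an inoculum of 10^9 CFU. Drug added to molten LB agar, incubated at 37°C, and cumulative colonies scored at daily intervals. Repeated with inocula of 8 × 10^6 to 10^10 CFU in two replicate experiments.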

Escherichia coli [2] = experiment: Antimicrobial activity against wild type Escherichia coli DM4100 assessed as decrease in bacterial survival at 3 times MIC by agar plate method; type: functional, organism-based
In short: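 DM4100 (10^4 to 10^8 CFU) spread on quartered agar plates with drug at three times MIC; at various times a quarter excised, washed with LB, cells pelleted (5,000 × g, 5 min), diluted onto drug-free agar at 37°C, colonies counted at 24 and 48 h. Survival relative to untreated input, corrected for resistant mutants scored on 0.02 μg/ml ciprofloxacin agar; two replicate experiments.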

Escherichia coli [3] = experiment: Antimicrobial activity against wild type Escherichia coli DM4100 assessed as bactericidal activity; type: functional
In short: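 Liquid-culture killing: E. coli at 5 × 10^6 CFU/ml exposed 20 h to a range of drug concentrations, survivors counted by dilution and plating on drug-free agar incubated overnight at 37°C; MBC taken as concentration lowering survival by 99.9%.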

Escherichia coli [4] = experiment: Antimicrobial activity against wild type Escherichia coli DM4100 by agar or broth dilution method; type: functional
In short: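 K-12 strain grown in LB at 37°C; 10^4–10^5 CFU applied to agar plates or broth with a dilution series of compound; colonies counted after 2 days or turbidity scored after 1 day. MIC99 is the concentration blocking colony formation by 99%, interpolated from log-log plots.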

Escherichia coli [5] = experiment: Reduction quinolone resistant mutation in wild type Escherichia coli DM4100 assessed as decrease in recovery of resistant bacterial mutant colonies at 2 times MIC by agar plate assay; type: functional, organism-based
Escherichia coli [6] = experiment: Ratio of mutant prevention concentration to MIC99 for wild type Escherichia coli DM4100; type: functional
In short: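 Population analysis: stationary-phase DM4100 from LB spread on agar plates spanning a broad drug range; colonies counted, passaged on drug-free agar, then retested at the selecting concentration to confirm resistance. MPC is the concentration blocking colony formation from 10^10 CFU, expressed relative to MIC99.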

Escherichia coli [7] = experiment: Ratio of MBC to MIC99 in wild type Escherichia coli DM4100; type: functional
In short: (§1)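 MBC (99.9% kill after 20 h in liquid at 5 × 10^6 CFU/ml, survivors plated on drug-free agar) divided by MIC99 (99% block of colony formation, agar or broth dilution with 10^4–10^5 CFU, log-log interpolation); efflux-deficient tolC strain for line 4, wild-type DM4100 for line 5.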

Escherichia coli [8] = experiment: Ratio of MBC to MIC99 in Escherichia coli KD1397 containing tolC::Tn10 gyrA+ mutant; type: functional; in short: as §1
Escherichia coli [9] = experiment: Antimicrobial activity against Escherichia coli KD1397 containing tolC::Tn10 gyrA+ mutant assessed as bactericidal activity; type: functional
In short: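 Liquid-culture lethality: 5 × 10^6 CFU/ml aliquots exposed 20 h to a range of compound concentrations; survivors counted by dilution and plating on drug-free LB agar, overnight at 37°C. MBC taken as the concentration lowering survival by 99.9%.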

Escherichia coli [10] = experiment: Antimicrobial activity against Escherichia coli KD1397 containing tolC::Tn10 gyrA+ mutant by agar or broth dilution method; type: functional
In short: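 MIC by agar or broth dilution in LB, 37°C: 10^4–10^5 CFU applied to plates or broth cultures with serial compound concentrations. Colonies counted after 2 days, or turbid growth scored after 1 day. MIC99 is the minimal concentration blocking colony formation by 99%, interpolated from log-log plots.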

Escherichia coli [11] = experiment: Ratio of mutant prevention concentration to MIC99 for Escherichia coli KD1397 containing tolC::Tn10 gyrA+ mutant; type: functional
Escherichia coli [12] = experiment: Reduction quinolone resistant mutation in wild type Escherichia coli DM4100 assessed as decrease in recovery of resistant bacterial mutant colonies by agar plate assay; type: functional, organism-based
In short: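 Drug added to molten LB agar; 10^4–10^10 CFU of E. coli applied and incubated at 37°C for up to 2 weeks, with cumulative colonies counted daily. Day-1 colonies are taken as the preexisting-mutant baseline. Drug concentration is normalized to MIC99.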

Structure (SMILES): CCN1CCN(c2c(F)cc3c(=O)c(C(=O)O)cn(C4CC4)c3c2OC)CC1
- inhibition (Escherichia coli [1]): Active
- inhibition (Escherichia coli [2]): Active
- MBC (Escherichia coli [3]): 0.27 µg/mL (≈ 0.693 µM)
- MIC99 (Escherichia coli [4]): 0.14 µg/mL (≈ 0.36 µM)
- inhibition (Escherichia coli [5]): Active
- Ratio (Escherichia coli [6]): 7
- Ratio (Escherichia coli [7]): 1.9

Structure (SMILES): CCN1CCN(c2cc3c(cc2F)c(=O)c(C(=O)O)cn3C2CC2)CC1 [ENROFLOXACIN]
- inhibition (Escherichia coli [1]): Active
- inhibition (Escherichia coli [2]): Active
- MBC (Escherichia coli [3]): 0.07 µg/mL (≈ 0.195 µM)
- MIC99 (Escherichia coli [4]): 0.022 µg/mL (≈ 0.0612 µM)
- inhibition (Escherichia coli [5]): Active
- Ratio (Escherichia coli [6]): 15
- Ratio (Escherichia coli [7]): 3.2

Structure (SMILES): COc1c(N2CC[C@@H](CN)C2)c(F)cc2c(=O)c(C(=O)O)cn(C3CC3)c12
- Ratio (Escherichia coli [8]): 2.5
- MBC (Escherichia coli [9]): 0.01 µg/mL (≈ 0.0266 µM)
- MIC99 (Escherichia coli [10]): 0.004 µg/mL (≈ 0.0107 µM)
- Ratio (Escherichia coli [11]): 8

Structure (SMILES): CCn1cc(C(=O)O)c(=O)c2ccc(C)nc21
- inhibition (Escherichia coli [12]): Dose-dependent effect

Structure (SMILES): COc1c(N2CC[C@@H](CN)C2)c(F)cc2c(=O)n(N)c(=O)n(C3CC3)c12
- Ratio (Escherichia coli [8]): 2
- MBC (Escherichia coli [9]): 1 µg/mL (≈ 2.75 µM)
- MIC99 (Escherichia coli [10]): 0.5 µg/mL (≈ 1.38 µM)
- Ratio (Escherichia coli [11]): 3

Structure (SMILES): CCC1CN(c2cc3c(cc2F)c(=O)c(C(=O)O)cn3C2CC2)CCN1 (configuration not stated)
- inhibition (Escherichia coli [1]): Active
- inhibition (Escherichia coli [2]): Active
- MBC (Escherichia coli [3]): 0.16 µg/mL (≈ 0.445 µM)
- MIC99 (Escherichia coli [4]): 0.045 µg/mL (≈ 0.125 µM)
- inhibition (Escherichia coli [5]): Active
- Ratio (Escherichia coli [6]): 10
- Ratio (Escherichia coli [7]): 3.5

Structure (SMILES): CCC1CN(c2c(F)cc3c(=O)c(C(=O)O)cn(C4CC4)c3c2OC)CCN1 (configuration not stated)
- inhibition (Escherichia coli [1]): Active
- inhibition (Escherichia coli [2]): Active
- MBC (Escherichia coli [3]): 0.33 µg/mL (≈ 0.847 µM)
- MIC99 (Escherichia coli [4]): 0.11 µg/mL (≈ 0.282 µM)
- inhibition (Escherichia coli [5]): Active
- Ratio (Escherichia coli [6]): 6
- Ratio (Escherichia coli [7]): 3
